What was measured:
[1] = target: T1, Glycogen phosphorylase, liver form (Homo sapiens, UniProt P06737); experiment: (§1) Inhibitory concentration against glycogen phosphorylase
T1 sequence (P06737 whole entry): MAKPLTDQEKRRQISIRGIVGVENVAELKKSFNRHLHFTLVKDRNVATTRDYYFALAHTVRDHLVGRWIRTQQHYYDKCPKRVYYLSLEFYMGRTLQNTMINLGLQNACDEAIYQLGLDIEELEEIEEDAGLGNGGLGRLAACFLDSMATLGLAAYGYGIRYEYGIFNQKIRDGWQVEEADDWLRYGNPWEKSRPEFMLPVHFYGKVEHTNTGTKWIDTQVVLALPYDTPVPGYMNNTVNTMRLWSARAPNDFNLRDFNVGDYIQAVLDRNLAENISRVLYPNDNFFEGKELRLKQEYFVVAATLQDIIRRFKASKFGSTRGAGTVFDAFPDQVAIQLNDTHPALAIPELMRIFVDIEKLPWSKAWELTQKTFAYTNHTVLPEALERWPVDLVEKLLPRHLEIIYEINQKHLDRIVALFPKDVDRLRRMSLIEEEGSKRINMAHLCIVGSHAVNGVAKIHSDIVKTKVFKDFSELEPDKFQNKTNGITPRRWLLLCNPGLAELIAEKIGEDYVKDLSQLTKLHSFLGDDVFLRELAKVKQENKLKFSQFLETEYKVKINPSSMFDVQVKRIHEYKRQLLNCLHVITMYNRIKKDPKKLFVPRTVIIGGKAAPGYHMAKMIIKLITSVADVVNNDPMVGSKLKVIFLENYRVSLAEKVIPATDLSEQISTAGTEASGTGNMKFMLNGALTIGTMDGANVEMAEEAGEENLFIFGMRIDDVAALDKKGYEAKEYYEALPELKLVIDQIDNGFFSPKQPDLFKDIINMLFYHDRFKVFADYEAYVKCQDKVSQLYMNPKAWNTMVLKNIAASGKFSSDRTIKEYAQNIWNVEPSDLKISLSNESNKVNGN

Mus musculus [2] = experiment: In-vivo minimum effective dose (MED) for reduction of plasma glucose in mouse after 3 hours; format: functional; conditions: read-out: MED
Method in brief: (§2)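 Fed diabetic ob/ob mice, oral dosing in neat PEG400, starting at […] and then at successively lower doses. Plasma glucose measured 3h post-dose. Lowering is expressed as percent decrease versus vehicle-treated controls within the same experiment, with significance by unpaired t-test on group mean glucose. MED is the lowest dose giving reduction.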

Mus musculus [3] = species: Mus musculus; experiment: Percentage of glucose lowering after 3h at minimum effective dose in mouse; format: functional; method in brief: as §2
SK-HEP1 = experiment: Inhibitory concentration against human SK-Hep-1 cells (hepatoma cell line); format: functional, cell-based
Method in brief: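 SK-HEP-1 cells carrying pre-labeled ¹⁴C-glycogen, with phosphorylase activated by forskolin. Glycogenolysis is the ¹⁴C-glycogen (dpm) difference between basal and forskolin-treated cells. Inhibition is expressed as percent of forskolin-induced glycogenolysis in DMSO controls. IC50 from a 6-point curve (0.1–30μM), triplicate points, mean of ≥2 independent experiments where repeated.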

[4] = target: T1, Glycogen phosphorylase, liver form; experiment: as §1; remark: listed apart in the source
Method in brief: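 Recombinant human liver GPa (50ng), run in the glycogen-synthesis direction at 22°C. Compounds added in 14% DMSO before enzyme. Released phosphate read at 620nm with malachite green/molybdate in HCl after 20min. IC50 from triplicate dose-response curves, mean of ≥3 determinations (≥2 if >500 nM).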

| Structure (SMILES) | IC50 [1] | IC50 (SK-HEP1) | IC50 [4] | minimal effective dose (Mus musculus [2]) | Activity (Mus musculus [3]) |
| --- | --- | --- | --- | --- | --- |
| O=C(NCC(=O)N(CCO)C1CCC1)c1cc2cc(Cl)ccc2[nH]1 | 0.13 µM | 2 µM |  | 25 mg/kg | 30% |
| O=C(NCC(=O)N(CCOc1ccccc1)C1CCCC1)c1cc2cc(Cl)ccc2[nH]1 |  |  | 1.4 µM |  |  |
| CN(C(=O)CNC(=O)c1cc2cc(Cl)ccc2[nH]1)C1CCCC1 | 0.055 µM | 1.7 µM |  | 10 mg/kg | 36% |
| N#CCN(C(=O)CNC(=O)c1cc2cc(Cl)ccc2[nH]1)C1CCCC1 | 0.03 µM | 0.68 µM |  | 10 mg/kg | 40% |
| O=C(NCC(=O)N(CCOCCO)C1CCCC1)c1cc2cc(Cl)ccc2[nH]1 | 0.23 µM | 3.8 µM |  | > 10 mg/kg |  |
| O=C(NCC(=O)N(CCO)C1CCCCC1)c1cc2cc(Cl)ccc2[nH]1 | 0.099 µM | 0.71 µM |  | > 10 mg/kg |  |
| O=C(NCC(=O)N(CCO)CC1CC1)c1cc2cc(Cl)ccc2[nH]1 | 0.16 µM | 1.5 µM |  | > 10 mg/kg |  |
| CC(C)CN(CCO)C(=O)CNC(=O)c1cc2cc(Cl)ccc2[nH]1 | 0.18 µM | 2.5 µM |  | 25 mg/kg | 25% |

More lines, main results first:

| IC50 [1] | IC50 (SK-HEP1) | IC50 [4] | Structure (SMILES) | minimal effective dose (Mus musculus [2]) | Activity (Mus musculus [3]) |
| --- | --- | --- | --- | --- | --- |
| 0.25 µM | 1.4 µM |  | O=C(NCC(=O)N(CCO)C1CCOCC1)c1cc2cc(Cl)ccc2[nH]1 | 5 mg/kg | 27% |
| 0.057 µM | 0.14 µM |  | O=C(NCC(=O)N(CCO)C1CCCC1)c1cc2cc(Cl)ccc2[nH]1 | 5 mg/kg | 25% |
|  | 1.5 µM |  | CN(C)C(=O)[C@H](O)[C@H](Cc1ccccc1)NC(=O)c1cc2cc(Cl)ccc2[nH]1 | 25 mg/kg | 32% |
| 0.15 µM | 0.49 µM |  | CCCN(CCO)C(=O)CNC(=O)c1cc2cc(Cl)ccc2[nH]1 | > 25 mg/kg |  |
| 0.21 µM | 3.4 µM |  | CC(C)N(CCO)C(=O)CNC(=O)c1cc2cc(Cl)ccc2[nH]1 | > 10 mg/kg |  |
| 0.15 µM | 1.4 µM |  | CC(C)(O)CN(C(=O)CNC(=O)c1cc2cc(Cl)ccc2[nH]1)C1CCCC1 | 10 mg/kg | 30% |

From ChEMBL document CHEMBL1144257, “5-Chloroindoloyl glycine amide inhibitors of glycogen phosphorylase: synthesis, in vitro, in vivo, and X-ray crystallographic characterization” (Bioorg Med Chem Lett, 2005)
